Assay results published in ChEMBL document CHEMBL2390927, “Design, synthesis and antimicrobial evaluation of novel benzimidazole type of Fluconazole analogues and their synergistic effects with Chloromycin, Norfloxacin and Fluconazole” (2013).
≈ marks a conversion by molar mass, not a printed value.

Legend:
Candida = test: Antifungal activity against Candida mycoderma after 24 hrs by two-fold serial dilution method; format: functional
In short: (§1)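 Spore suspension in sterile distilled water from one-day-old cultures on Sabouraud agar, final 1–5 × 10³ spore mL⁻¹. Compound stocks diluted in sterile RPMI 1640 as two-fold serial dilutions in microdilution plates. MIC is the lowest concentration completely inhibiting growth. Growth monitored visually and spectrophotometrically, in triplicate.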

Candida albicans = test: Antifungal activity against Candida albicans ATCC 76615 after 24 hrs by two-fold serial dilution method; format: functional; conditions: ATCC 76615, 24 h; in short: as §1
Salmonella typhi = test: Antibacterial activity against Bacillus typhi after 24 hrs by two-fold serial dilution method; format: functional, Salmonella enterica subsp. enterica serovar Typhi; conditions: Salmonella enterica
In short: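 Two-fold serial dilution in 96-well plates following NCCLS; compounds dissolved in DMSO as stocks, then diluted in Mueller-Hinton broth; bacterial suspension adjusted with sterile saline to 1 × 10⁵ CFU; MIC taken as lowest concentration completely inhibiting growth, monitored visually and spectrophotometrically; DMSO-plus-inoculum well as solvent control; triplicate.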

Pseudomonas aeruginosa = test: Antibacterial activity against Pseudomonas aeruginosa ATCC 27853 after 24 hrs by two-fold serial dilution method; format: functional; conditions: ATCC 27853, 24 h
In short: (§2)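 MIC taken as the lowest concentration giving complete growth inhibition, by standard two-fold serial dilution in 96-well plates following NCCLS. Stocks in DMSO, diluted in Mueller–Hinton broth. Inoculum adjusted with sterile saline to 1 × 10⁵ CFU. DMSO with inoculum and no drug served as solvent control. Growth read visually and spectrophotometrically, in triplicate.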

Escherichia coli = test: Antibacterial activity against Escherichia coli JM109 after 24 hrs by two-fold serial dilution method; format: functional; conditions: JM109, 24 h
Bacillus = test: Antibacterial activity against Bacillus proteus ATCC 13315 after 24 hrs by two-fold serial dilution method; format: functional; conditions: ATCC 13315, 24 h; in short: as §2
Micrococcus luteus = test: Antibacterial activity against Micrococcus luteus ATCC 4698 after 24 hrs by two-fold serial dilution method; format: functional; conditions: ATCC 4698, 24 h; in short: as §2
Bacillus subtilis = test: Antibacterial activity against Bacillus subtilis ATCC 21216 after 24 hrs by two-fold serial dilution method; format: functional; conditions: ATCC 21216, 24 h; in short: as §2
Staphylococcus aureus [1] = test: Antibacterial activity against methicillin-resistant Staphylococcus aureus N315 after 24 hrs by two-fold serial dilution method; format: functional; conditions: N315, 24 h
Staphylococcus aureus [2] = test: Antibacterial activity against Staphylococcus aureus ATCC 6538 after 24 hrs by two-fold serial dilution method; format: functional; conditions: ATCC 6538, 24 h
Aspergillus flavus = test: Antifungal activity against Aspergillus flavus after 24 hrs by two-fold serial dilution method; format: functional; in short: as §1
Cyberlindnera jadinii = test: Antifungal activity against Candida utilis after 24 hrs by two-fold serial dilution method; format: functional; conditions: Williopsis jadinii; in short: as §1
Saccharomyces cerevisiae = test: Antifungal activity against Saccharomyces cerevisiae after 24 hrs by two-fold serial dilution method; format: functional; in short: as §1

| SMILES | MIC (Candida) | MIC (Candida albicans) | MIC (Salmonella typhi) | MIC (Pseudomonas aeruginosa) | MIC (Escherichia coli) | MIC (Bacillus) | MIC (Micrococcus luteus) | MIC (Bacillus subtilis) | MIC (Staphylococcus aureus [1]) | MIC (Staphylococcus aureus [2]) | MIC (Aspergillus flavus) | MIC (Cyberlindnera jadinii) | MIC (Saccharomyces cerevisiae) |
| --- | --- | --- | --- | --- | --- | --- | --- | --- | --- | --- | --- | --- | --- |
| Cc1ccc(N(Cc2ccc(Cl)c(Cl)c2)Cc2nc3ccccc3[nH]2)cc1 | 128 µg/mL (≈ 323 µM) | 128 µg/mL (≈ 323 µM) | 64 µg/mL (≈ 161 µM) | 128 µg/mL (≈ 323 µM) | 64 µg/mL (≈ 161 µM) | 128 µg/mL (≈ 323 µM) | 64 µg/mL (≈ 161 µM) | 128 µg/mL (≈ 323 µM) | 64 µg/mL (≈ 161 µM) | 32 µg/mL (≈ 80.7 µM) | 128 µg/mL (≈ 323 µM) | 64 µg/mL (≈ 161 µM) | 128 µg/mL (≈ 323 µM) |
| Fc1ccc(N(Cc2nc3ccccc3[nH]2)Cc2ccc(Cl)cc2Cl)c(F)c1 | 64 µg/mL (≈ 153 µM) | 128 µg/mL (≈ 306 µM) | 128 µg/mL (≈ 306 µM) | 64 µg/mL (≈ 153 µM) | 32 µg/mL (≈ 76.5 µM) | 32 µg/mL (≈ 76.5 µM) | 64 µg/mL (≈ 153 µM) | 64 µg/mL (≈ 153 µM) | 128 µg/mL (≈ 306 µM) | 64 µg/mL (≈ 153 µM) | 64 µg/mL (≈ 153 µM) | 32 µg/mL (≈ 76.5 µM) | 32 µg/mL (≈ 76.5 µM) |
| CCCCCCCCN(Cc1nc2ccccc2[nH]1)c1ccc(C)cc1.Cl.Cl | 128 µg/mL | 64 µg/mL | 64 µg/mL | 128 µg/mL | 128 µg/mL | 64 µg/mL | 64 µg/mL | 128 µg/mL | 128 µg/mL | 64 µg/mL | 128 µg/mL | 64 µg/mL | 64 µg/mL |
| Fc1ccccc1N(CCCCn1c2ccccc2c2ccccc21)Cc1nc2ccccc2[nH]1 | 64 µg/mL (≈ 138 µM) | 32 µg/mL (≈ 69.2 µM) | 128 µg/mL (≈ 277 µM) | 64 µg/mL (≈ 138 µM) | 128 µg/mL (≈ 277 µM) | 64 µg/mL (≈ 138 µM) | 128 µg/mL (≈ 277 µM) | 64 µg/mL (≈ 138 µM) | 128 µg/mL (≈ 277 µM) | 64 µg/mL (≈ 138 µM) | 64 µg/mL (≈ 138 µM) | 32 µg/mL (≈ 69.2 µM) | 64 µg/mL (≈ 138 µM) |
| Fc1ccccc1N(Cc1ccc(Cl)c(Cl)c1)Cc1nc2ccccc2[nH]1 | 32 µg/mL (≈ 79.9 µM) | 32 µg/mL (≈ 79.9 µM) | 128 µg/mL (≈ 320 µM) | 64 µg/mL (≈ 160 µM) | 32 µg/mL (≈ 79.9 µM) | 64 µg/mL (≈ 160 µM) | 128 µg/mL (≈ 320 µM) | 32 µg/mL (≈ 79.9 µM) | 128 µg/mL (≈ 320 µM) | 64 µg/mL (≈ 160 µM) | 64 µg/mL (≈ 160 µM) | 32 µg/mL (≈ 79.9 µM) | 64 µg/mL (≈ 160 µM) |
| CCCN(Cc1nc2ccccc2[nH]1)c1ccc(C)cc1 | 128 µg/mL (≈ 458 µM) | 128 µg/mL (≈ 458 µM) | 128 µg/mL (≈ 458 µM) | 256 µg/mL (≈ 916 µM) | 128 µg/mL (≈ 458 µM) | 128 µg/mL (≈ 458 µM) | 128 µg/mL (≈ 458 µM) | 64 µg/mL (≈ 229 µM) | 256 µg/mL (≈ 916 µM) | 128 µg/mL (≈ 458 µM) | 128 µg/mL (≈ 458 µM) | 64 µg/mL (≈ 229 µM) | 128 µg/mL (≈ 458 µM) |
| CCCCCCCCCCCCCCCCCCN(Cc1nc2ccccc2[nH]1)c1ccc(C)cc1 | 32 µg/mL (≈ 65.3 µM) | 32 µg/mL (≈ 65.3 µM) | 64 µg/mL (≈ 131 µM) | 64 µg/mL (≈ 131 µM) | 256 µg/mL (≈ 523 µM) | 64 µg/mL (≈ 131 µM) | 256 µg/mL (≈ 523 µM) | 64 µg/mL (≈ 131 µM) | 128 µg/mL (≈ 261 µM) | 128 µg/mL (≈ 261 µM) | 64 µg/mL (≈ 131 µM) | 32 µg/mL (≈ 65.3 µM) | 64 µg/mL (≈ 131 µM) |
| Cc1ccc(NCc2nc3ccccc3[nH]2)cc1 | 256 µg/mL (≈ 1080 µM) | 32 µg/mL (≈ 135 µM) | 64 µg/mL (≈ 270 µM) | 64 µg/mL (≈ 270 µM) | 64 µg/mL (≈ 270 µM) | 16 µg/mL (≈ 67.4 µM) | 512 µg/mL (≈ 2160 µM) | 64 µg/mL (≈ 270 µM) | 128 µg/mL (≈ 539 µM) | 32 µg/mL (≈ 135 µM) | 128 µg/mL (≈ 539 µM) | 32 µg/mL (≈ 135 µM) | 64 µg/mL (≈ 270 µM) |
| CCCCCCCCN(Cc1nc2ccccc2[nH]1)c1ccc(C)cc1 | 32 µg/mL (≈ 91.6 µM) | 16 µg/mL (≈ 45.8 µM) | 64 µg/mL (≈ 183 µM) | 16 µg/mL (≈ 45.8 µM) | 128 µg/mL (≈ 366 µM) | 64 µg/mL (≈ 183 µM) | 128 µg/mL (≈ 366 µM) | 16 µg/mL (≈ 45.8 µM) | 128 µg/mL (≈ 366 µM) | 32 µg/mL (≈ 91.6 µM) | 64 µg/mL (≈ 183 µM) | 32 µg/mL (≈ 91.6 µM) | 16 µg/mL (≈ 45.8 µM) |
| Cc1ccc(N(Cc2nc3ccccc3[nH]2)Cc2ccc(F)cc2F)cc1 | 32 µg/mL (≈ 88.1 µM) | 32 µg/mL (≈ 88.1 µM) | 32 µg/mL (≈ 88.1 µM) | 32 µg/mL (≈ 88.1 µM) | 128 µg/mL (≈ 352 µM) | 64 µg/mL (≈ 176 µM) | 64 µg/mL (≈ 176 µM) | 32 µg/mL (≈ 88.1 µM) | 16 µg/mL (≈ 44 µM) | 16 µg/mL (≈ 44 µM) | 32 µg/mL (≈ 88.1 µM) | 32 µg/mL (≈ 88.1 µM) | 64 µg/mL (≈ 176 µM) |
| FC(F)(F)c1cccc(N(Cc2nc3ccccc3[nH]2)Cc2ccc(Cl)cc2Cl)c1 | 32 µg/mL (≈ 71.1 µM) | 64 µg/mL (≈ 142 µM) | 32 µg/mL (≈ 71.1 µM) | 32 µg/mL (≈ 71.1 µM) | 64 µg/mL (≈ 142 µM) | 64 µg/mL (≈ 142 µM) | 32 µg/mL (≈ 71.1 µM) | 64 µg/mL (≈ 142 µM) | 32 µg/mL (≈ 71.1 µM) | 32 µg/mL (≈ 71.1 µM) | 64 µg/mL (≈ 142 µM) | 32 µg/mL (≈ 71.1 µM) | 32 µg/mL (≈ 71.1 µM) |
| OC(Cn1cncn1)(Cn1cncn1)c1ccc(F)cc1F [FLUCONAZOLE] | 4 µg/mL (≈ 13.1 µM) | 1 µg/mL (≈ 3.27 µM) | – | – | – | – | – | – | – | – | 256 µg/mL (≈ 836 µM) | 8 µg/mL (≈ 26.1 µM) | 16 µg/mL (≈ 52.2 µM) |
